In brackets after ≈: the same amount, converted by molar mass.
What was measured:
[1] = test system: Escherichia coli; assay: Antibacterial activity determined against Escherichia coli; format: functional
In short: (§1)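 Broth microdilution: an overnight-culture bacterial suspension was added to compound in 2.5% DMSO in water, giving a final inoculum of about 10^2–10^3 CFU/well. Plates were incubated 20–24 h at 37 °C, and growth relative to a no-compound control was read as A595. MIC was given as a range: complete inhibition at the upper concentration, viable cells at the lower.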

[2] = test system: Staphylococcus aureus; assay: Antibacterial activity determined against Staphylococcus aureus; format: functional; in short: as §1
[3] = Inhibition of bacterial transcription/translation
[4] = test system: Candida albicans; assay: Antifungal activity determined against Candida albicans 10231; format: functional
In short: as §1, with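 “Candida albicans:” for “Broth microdilution:”, “yeast” for “bacterial”, “40–48” for “20–24”, “25” for “37”, “versus” for “relative to”, “higher” for “upper”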

[5] = test system: Escherichia coli; assay: Antibacterial activity determined against gram-negativeE. coli 25922; format: functional; in short: as §1
[6] = test system: Enterococcus hirae; assay: Antibacterial activity determined against gram-positive Enterococcus hirae 29212; format: functional; in short: as §1
[7] = test system: Klebsiella pneumoniae; assay: Antibacterial activity determined against gram-negativeK. pneumoniae 13383; format: functional; in short: as §1
[8] = test system: Proteus vulgaris; assay: Antibacterial activity determined against gram-negativeP. vulgaris 8427; format: functional; in short: as §1
[9] = test system: Pseudomonas aeruginosa; assay: Antibacterial activity determined against gram-negativeP. aeruginosa 25416; format: functional; in short: as §1
[10] = test system: Staphylococcus aureus; assay: Antibacterial activity determined against gram-positive Staphylococcus aureus 13709; format: functional; in short: as §1
[11] = test system: Streptococcus pyogenes; assay: Antibacterial activity determined against gram-positive Streptococcus pyogenes 49399; format: functional; in short: as §1
[12] = test system: Streptococcus pneumoniae; assay: Antibacterial activity determined against gram-positive Streptococcus pneumoniae 6303; format: functional; in short: as §1
[13] = test system: Enterococcus faecium; assay: Antibacterial activity determined against Enterococcus faecium ATCC 6569; format: functional; in short: as §1
[14] = test system: Enterococcus faecium; assay: Antibacterial activity determined against Enterococcus faecium ATCC 882; format: functional; in short: as §1
[15] = test system: Enterococcus faecalis; assay: Antibacterial activity determined against Enterococcus faecalis ATCC 11823; format: functional; in short: as §1
[16] = test system: Enterococcus faecalis; assay: Antibacterial activity determined against Enterococcus faecalis ATCC 23241; format: functional; in short: as §1
[17] = test system: Enterococcus faecalis; assay: Antibacterial activity determined against Enterococcus faecalis ATCC 4200; format: functional; in short: as §1
[18] = test system: Enterococcus faecalis; assay: Antibacterial activity determined against Enterococcus faecalis ATCC 49757; format: functional; in short: as §1
[19] = test system: Enterococcus faecalis; assay: Antibacterial activity determined against Enterococcus faecalis ATCC 828; format: functional; in short: as §1
[20] = test system: Candida albicans; assay: Antibacterial activity determined against Candida albicans 10231; format: functional
In short: as §1, with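 “Candida albicans:” for “Broth microdilution:”, “yeast” for “bacterial”, “40–48” for “20–24”, “25” for “37”, “versus” for “relative to”, “higher” for “upper”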

Row | SMILES | MIC [1] | MIC [2] | IC50 [3] | MIC [4] | MIC [5] | MIC [6] | MIC [7] | MIC [8] | MIC [9] | MIC [10] | MIC [11] | MIC [12] | MIC [13] | MIC [14] | MIC [15] | MIC [16] | MIC [17] | MIC [18] | MIC [19] | MIC [20]
1 | O=C(O)c1cn(C2CC2)c2cc(N3CCNCC3)c(F)cc2c1=O [CIPROFLOXACIN] | 0.75 µM (≈ 0.249 µg/mL) | 0.75 µM (≈ 0.249 µg/mL) | > 100 µM |  |  |  |  |  |  |  |  |  |  |  |  |  |  |  |  | 
2 | Clc1cc2nc(C3CCNCC3)n(Cc3ccc(CNCCc4cc5ccccc5[nH]4)cc3)c2cc1Cl | 12 µM (≈ 6.39 µg/mL) | 12 µM (≈ 6.39 µg/mL) | > 100 µM |  |  |  |  |  |  |  |  |  |  |  |  |  |  |  |  | 
3 | Clc1cc2nc(C3CCNCC3)[nH]c2cc1Cl | > 100 µM | > 100 µM | > 100 µM |  |  |  |  |  |  |  |  |  |  |  |  |  |  |  |  | 
4 | Clc1cc2nc(C3CCNCC3)n(Cc3ccc(CNCCc4c[nH]cn4)cc3)c2cc1Cl | 12 µM (≈ 5.8 µg/mL) | 6 µM (≈ 2.9 µg/mL) | 25 µM | > 100 µM | 12 µM (≈ 5.8 µg/mL) | 3 µM (≈ 1.45 µg/mL) | 12 µM (≈ 5.8 µg/mL) | 25 µM (≈ 12.1 µg/mL) | 25 µM (≈ 12.1 µg/mL) | 6 µM (≈ 2.9 µg/mL) | 6 µM (≈ 2.9 µg/mL) | 12 µM (≈ 5.8 µg/mL) |  |  |  |  |  |  |  | 
5 | NCCN(CCN)CCNCc1ccc(Cn2c(C3CCNCC3)nc3cc(Cl)c(Cl)cc32)cc1 | 12 µM (≈ 6.22 µg/mL) | 3 µM (≈ 1.56 µg/mL) | 10 µM | > 100 µM | 12 µM (≈ 6.22 µg/mL) | 3 µM (≈ 1.56 µg/mL) | 12 µM (≈ 6.22 µg/mL) | 25 µM (≈ 13 µg/mL) | 12 µM (≈ 6.22 µg/mL) | 3 µM (≈ 1.56 µg/mL) | 3 µM (≈ 1.56 µg/mL) | 6 µM (≈ 3.11 µg/mL) |  |  |  |  |  |  |  | 
6 | NCCCNCc1ccc(Cn2c(C3CCNCC3)nc3cc(Cl)c(Cl)cc32)cc1 | 50 µM (≈ 22.3 µg/mL) | 12 µM (≈ 5.36 µg/mL) | 20 µM | > 100 µM | 50 µM (≈ 22.3 µg/mL) | 6 µM (≈ 2.68 µg/mL) | 25 µM (≈ 11.2 µg/mL) |  | 25 µM (≈ 11.2 µg/mL) | 12 µM (≈ 5.36 µg/mL) | 6 µM (≈ 2.68 µg/mL) | 25 µM (≈ 11.2 µg/mL) | 12 µM (≈ 5.36 µg/mL) | 25 µM (≈ 11.2 µg/mL) | 12 µM (≈ 5.36 µg/mL) | 25 µM (≈ 11.2 µg/mL) | 25 µM (≈ 11.2 µg/mL) | 12 µM (≈ 5.36 µg/mL) | 12 µM (≈ 5.36 µg/mL) | 
7 | Clc1cc2nc(C3CCNCC3)n(Cc3cccnc3)c2cc1Cl | 50 µM (≈ 18.1 µg/mL) | 50 µM (≈ 18.1 µg/mL) | > 100 µM |  |  |  |  |  |  |  |  |  |  |  |  |  |  |  |  | 
8 | Clc1cc2nc(C3CCNCC3)n(Cc3ccc(CNC[C@@H]4CCCN4)cc3)c2cc1Cl | 12 µM (≈ 5.67 µg/mL) | 12 µM (≈ 5.67 µg/mL) | > 100 µM |  |  |  |  |  |  |  |  |  |  |  |  |  |  |  |  | 

Continued by falling MIC [1], values first:

Row | MIC [1] | MIC [2] | IC50 [3] | MIC [4] | MIC [5] | MIC [6] | MIC [7] | MIC [8] | MIC [9] | MIC [10] | MIC [11] | MIC [12] | MIC [13] | MIC [14] | MIC [15] | MIC [16] | MIC [17] | MIC [18] | MIC [19] | MIC [20] | SMILES
9 | 50 µM (≈ 18.1 µg/mL) | 50 µM (≈ 18.1 µg/mL) | > 100 µM |  |  |  |  |  |  |  |  |  |  |  |  |  |  |  |  |  | Clc1cc2nc(C3CCNCC3)n(Cc3ccncc3)c2cc1Cl
10 | 25 µM (≈ 11.5 µg/mL) | 6 µM (≈ 2.76 µg/mL) | 50 µM | > 100 µM | 25 µM (≈ 11.5 µg/mL) | 3 µM (≈ 1.38 µg/mL) | 25 µM (≈ 11.5 µg/mL) |  | 25 µM (≈ 11.5 µg/mL) | 6 µM (≈ 2.76 µg/mL) | 6 µM (≈ 2.76 µg/mL) | 25 µM (≈ 11.5 µg/mL) | 12 µM (≈ 5.53 µg/mL) | 12 µM (≈ 5.53 µg/mL) | 12 µM (≈ 5.53 µg/mL) | 12 µM (≈ 5.53 µg/mL) | 12 µM (≈ 5.53 µg/mL) | 12 µM (≈ 5.53 µg/mL) | 12 µM (≈ 5.53 µg/mL) |  | NCCCCNCc1ccc(Cn2c(C3CCNCC3)nc3cc(Cl)c(Cl)cc32)cc1
11 | 12 µM (≈ 5.51 µg/mL) | 6 µM (≈ 2.76 µg/mL) | > 100 µM | 50 µM (≈ 23 µg/mL) | 12 µM (≈ 5.51 µg/mL) | 1 µM (≈ 0.459 µg/mL) | 6 µM (≈ 2.76 µg/mL) | 25 µM (≈ 11.5 µg/mL) | 25 µM (≈ 11.5 µg/mL) | 6 µM (≈ 2.76 µg/mL) | 3 µM (≈ 1.38 µg/mL) | 12 µM (≈ 5.51 µg/mL) | 3 µM (≈ 1.38 µg/mL) | 6 µM (≈ 2.76 µg/mL) | 3 µM (≈ 1.38 µg/mL) | 6 µM (≈ 2.76 µg/mL) | 6 µM (≈ 2.76 µg/mL) | 6 µM (≈ 2.76 µg/mL) | 6 µM (≈ 2.76 µg/mL) |  | CCCCCNCc1ccc(Cn2c(C3CCNCC3)nc3cc(Cl)c(Cl)cc32)cc1
12 | 12 µM (≈ 5.86 µg/mL) | 6 µM (≈ 2.93 µg/mL) | > 100 µM | > 100 µM | 12 µM (≈ 5.86 µg/mL) | 1 µM (≈ 0.489 µg/mL) | 12 µM (≈ 5.86 µg/mL) | 25 µM (≈ 12.2 µg/mL) | 25 µM (≈ 12.2 µg/mL) | 6 µM (≈ 2.93 µg/mL) | 3 µM (≈ 1.47 µg/mL) | 12 µM (≈ 5.86 µg/mL) |  |  |  |  |  |  |  |  | NCCCCCCNCc1ccc(Cn2c(C3CCNCC3)nc3cc(Cl)c(Cl)cc32)cc1
13 | 12 µM (≈ 5.67 µg/mL) | 6 µM (≈ 2.83 µg/mL) | > 100 µM |  | 12 µM (≈ 5.67 µg/mL) | 3 µM (≈ 1.42 µg/mL) | 12 µM (≈ 5.67 µg/mL) | 25 µM (≈ 11.8 µg/mL) | 12 µM (≈ 5.67 µg/mL) | 6 µM (≈ 2.83 µg/mL) | 6 µM (≈ 2.83 µg/mL) | 12 µM (≈ 5.67 µg/mL) | 12 µM (≈ 5.67 µg/mL) | 12 µM (≈ 5.67 µg/mL) | 12 µM (≈ 5.67 µg/mL) | 12 µM (≈ 5.67 µg/mL) | 12 µM (≈ 5.67 µg/mL) | 12 µM (≈ 5.67 µg/mL) | 12 µM (≈ 5.67 µg/mL) | 50 µM (≈ 23.6 µg/mL) | Clc1cc2nc(C3CCNCC3)n(Cc3ccc(CNC4CCNCC4)cc3)c2cc1Cl

Source: ChEMBL document CHEMBL1136237, “2-piperidin-4-yl-benzimidazoles with broad spectrum antibacterial activities” (2003)
